# Source: PMC8009840 (Bioorganic chemistry, 2021)
# What was measured:
# KOR [1] = settings: cited from earlier work
# MOR = settings: read-out: MOR Ki; cited from earlier work
# KOR [2] = target: KOR (Mus musculus, UniProt P33534); experiment: Competitive radioligand binding assay, KOR; set-up: species or system mice; settings: for Selectivity δ/κ: Ki ratio DOR/KOR; for Selectivity μ/κ: Ki ratio MOR/KOR
# How it was run: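 Competition binding on membranes (30 μg protein) from CHO cells expressing mouse KOR or MOR, or human DOR. [3H]diprenorphine labels KOR and DOR, and [3H]naloxone labels MOR. Varied test compound in TME buffer (50 mM Tris, 3 mM MgCl2, 0.2 mM EGTA, pH 7.4), 1.5 h, 30 °C, then filtration. Nonspecific binding: 5 μM U50,488 (KOR), DAMGO (MOR), SNC80 (DOR). IC50 by nonlinear regression, converted to Ki by Cheng-Prusoff; selectivity as Ki ratios.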
# mouse DOR = mouse DOR (Mus musculus, UniProt P32300); experiment: [35S]-GTPγS functional assay, DOR-expressed CHO cell membranes; format: biochemical; settings: for EC50: read-out: DOR [35S]-GTPγS binding EC50, mean ± SEM, at least three experiments; for DOR [35S]-GTPγS binding % Emax of DPDPE: relative to full agonist DPDPE (5 μM)
# How it was run: (§1)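 CHO membranes (10 μg protein) incubated 1 h at 30 °C with varied test compound, GDP (15 μM) and 80 pM [35S]GTPγS; nonspecific binding with 10 μM unlabelled GTPγS. Full agonist at 5 μM for the maximal response: U50,488H (KOR), DAMGO (MOR), DPDPE (DOR). Emax is net-stimulated binding as % of that full-agonist stimulation. Mean ± SEM of at least three experiments.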
# human KOR = human KOR (Homo sapiens, UniProt P41145); experiment: [35S]-GTPγS functional assay, KOR-expressed CHO cell membranes; format: biochemical; settings: for EC50: read-out: KOR [35S]-GTPγS binding EC50, mean ± SEM, at least three experiments; for KOR [35S]-GTPγS binding % Emax of U50,488H: relative to full agonist U50,488H (5 μM)
# How it was run: as §1
# rat MOR = rat MOR (Rattus norvegicus, UniProt P33535); experiment: [35S]-GTPγS functional assay, MOR-expressed CHO cell membranes; format: biochemical; settings: for EC50: read-out: MOR [35S]-GTPγS binding EC50, mean ± SEM, at least three experiments; for MOR [35S]-GTPγS binding % Emax of DAMGO: relative to full agonist DAMGO (5 μM)
# How it was run: as §1
compound,measurement,setting,value
CN(C(=O)/C=C/c1ccoc1)[C@@H]1CC[C@@]2(O)[C@H]3Cc4cccc5c4[C@@]2(CCN3CC2CC2)[C@H]1O5 [CT-18],μ/κ Ki ratio,KOR [1],355
same,Ki,KOR [1]; read-out: KOR Ki,1.5 nM
same,Ki,MOR,533 nM
"Cl.O=C(N[C@@H]1CC[C@@]2(O)[C@H]3Cc4cccc5c4[C@@]2(CCN3CC2CC2)[C@H]1O5)c1ccnc(Cl)c1 [Compound 6a, 17-Cyclopropylmethyl-4,5α-epoxy-14β-hydroxy-6β-{[4′-(2′-chloropyridyl)]carboxamido}morphinan hydrochloride]",Selectivity δ/κ,KOR [2],203
same,Selectivity μ/κ,KOR [2],1.8
"O=C(N[C@@H]1CC[C@@]2(O)[C@H]3Cc4cccc5c4[C@@]2(CCN3CC2CC2)[C@H]1O5)c1ccnc(Br)c1 [Compound 6b, 17-Cyclopropylmethyl-4,5α-epoxy-14β-hydroxy-6β-{[4′-(2′-bromopyridyl)]carboxamido}morphinan]",Selectivity δ/κ,KOR [2],280
same,Selectivity μ/κ,KOR [2],3.3
same,EC50,mouse DOR,2680 ± 689 nM
same,DOR [35S]-GTPγS binding % Emax of DPDPE,mouse DOR,145.10 ± 12.31%
same,EC50,human KOR,81.9 ± 9.09 nM
same,"KOR [35S]-GTPγS binding % Emax of U50,488H",human KOR,99.27 ± 2.79%
same,EC50,rat MOR,291 ± 42 nM
same,MOR [35S]-GTPγS binding % Emax of DAMGO,rat MOR,33.62 ± 3.92%
"N#Cc1cc(C(=O)N[C@@H]2CC[C@@]3(O)[C@H]4Cc5cccc6c5[C@@]3(CCN4CC3CC3)[C@H]2O6)ccn1 [Compound 6c, 17-Cyclopropylmethyl-4,5α-epoxy-14β-hydroxy-6β-{[4′-(2′-cyanopyridyl)]carboxamido}morphinan]",Selectivity δ/κ,KOR [2],551
same,Selectivity μ/κ,KOR [2],9.5
same,EC50,mouse DOR,1850 ± 152 nM
same,DOR [35S]-GTPγS binding % Emax of DPDPE,mouse DOR,113.90 ± 3.10%
same,EC50,human KOR,92 ± 8.47 nM
same,"KOR [35S]-GTPγS binding % Emax of U50,488H",human KOR,100.20 ± 2.37%
same,EC50,rat MOR,338 ± 31.1 nM
same,MOR [35S]-GTPγS binding % Emax of DAMGO,rat MOR,26.48 ± 3.73%
"Cc1cc(C(=O)N[C@@H]2CC[C@@]3(O)[C@H]4Cc5cccc6c5[C@@]3(CCN4CC3CC3)[C@H]2O6)ccn1 [Compound 6d, 17-Cyclopropylmethyl-4,5α-epoxy-14β-hydroxy-6β-{[4′-(2′-methylpyridyl)]carboxamido}morphinan]",Selectivity δ/κ,KOR [2],38.0
same,Selectivity μ/κ,KOR [2],0.41
"COc1cc(C(=O)N[C@@H]2CC[C@@]3(O)[C@H]4Cc5cccc6c5[C@@]3(CCN4CC3CC3)[C@H]2O6)ccn1 [Compound 6e, 17-Cyclopropylmethyl-4,5α-epoxy-14β-hydroxy-6β-{[4′-(2′-methoxypyridyl)]carboxamido}morphinan]",Selectivity δ/κ,KOR [2],67.9
same,Selectivity μ/κ,KOR [2],0.53
